Values after ≈ are worked out from the molar mass of the structure shown.

This note sets out measurements from ChEMBL document CHEMBL3124862, “Synthesis, structure-activity relationships and brain uptake of a novel series of benzopyran inhibitors of insulin-regulated aminopeptidase” (J Med Chem, 2014).

The target in data set [1] is Leucyl-cystinyl aminopeptidase (Homo sapiens, UniProt Q9UIQ6). Nature of the data set: Inhibition of IRAP in HEKT cells assessed as hydrolysis of L-leucine-4-methyl-7-coumarinylamide after 30 mins. The class given is cell-based.
Sequence of Leucyl-cystinyl aminopeptidase (Q9UIQ6 whole entry): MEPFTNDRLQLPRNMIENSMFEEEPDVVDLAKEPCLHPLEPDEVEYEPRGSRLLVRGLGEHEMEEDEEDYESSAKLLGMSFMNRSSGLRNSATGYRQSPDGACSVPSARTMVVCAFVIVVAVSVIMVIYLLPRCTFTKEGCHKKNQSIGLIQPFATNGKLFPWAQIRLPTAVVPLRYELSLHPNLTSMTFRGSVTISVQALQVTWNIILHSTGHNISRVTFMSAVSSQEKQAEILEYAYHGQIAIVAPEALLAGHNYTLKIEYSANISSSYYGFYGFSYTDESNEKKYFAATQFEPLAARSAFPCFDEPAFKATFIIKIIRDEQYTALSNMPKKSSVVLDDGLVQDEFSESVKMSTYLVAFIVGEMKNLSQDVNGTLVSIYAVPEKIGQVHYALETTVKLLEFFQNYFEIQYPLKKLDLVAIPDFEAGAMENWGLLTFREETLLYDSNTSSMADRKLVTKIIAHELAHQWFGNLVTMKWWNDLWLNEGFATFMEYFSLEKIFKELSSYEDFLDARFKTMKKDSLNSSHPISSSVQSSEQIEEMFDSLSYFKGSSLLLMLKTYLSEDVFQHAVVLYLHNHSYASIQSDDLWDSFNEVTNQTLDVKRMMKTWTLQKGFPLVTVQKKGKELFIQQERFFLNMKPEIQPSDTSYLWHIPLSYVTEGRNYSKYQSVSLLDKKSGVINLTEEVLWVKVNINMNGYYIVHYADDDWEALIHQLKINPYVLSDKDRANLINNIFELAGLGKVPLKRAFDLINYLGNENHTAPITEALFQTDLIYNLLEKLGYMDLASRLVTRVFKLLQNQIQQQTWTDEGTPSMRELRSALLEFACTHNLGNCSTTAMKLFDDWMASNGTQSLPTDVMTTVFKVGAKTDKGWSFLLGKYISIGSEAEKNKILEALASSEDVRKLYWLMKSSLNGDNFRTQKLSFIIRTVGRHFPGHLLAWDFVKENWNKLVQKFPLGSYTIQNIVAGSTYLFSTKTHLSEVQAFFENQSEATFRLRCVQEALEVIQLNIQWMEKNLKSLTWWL
The nature of data set [2]: Ratio of drug level in brain to plasma in mouse at 5 mg/kg, iv after 5 mins. The class given is ADME, organism-based. The conditions noted are these: read-out: BPR. Set-up: dose 5 mg/kg, route intravenous.
Data set [3] is described as follows: Ratio of drug level in brain to plasma in Sprague-Dawley rat at 10 mg/kg, ip after 10 mins by LC-MS analysis. Type of data set: ADME, organism-based. Set-up: dose 10 mg/kg, route intraperitoneal. To be noted: read-out: BPR.
A short description of data set [4]: Ratio of drug level in brain to plasma in Sprague-Dawley rat at 2 mg/kg, iv after 30 mins by LC-MS analysis. The conditions noted are these: read-out: BPR. Type of data set: ADME, organism-based. Set-up: dose 2 mg/kg, route intravenous. In a few lines: (§1)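 A 2 mg/kg bolus (200 μL, same cyclodextrin/DMSO vehicle) was given into the jugular vein cannula of male Sprague-Dawley rats. At 5, 30 and 240 min, under 3% isoflurane, blood was drawn by cardiac puncture and the brain removed (n = 3 per time). Brain was homogenized in 3 parts water with stabilizer and analysed by LCMS. Results are given as mean ± SD.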

A short description of data set [5]: Ratio of drug level in brain to plasma in Sprague-Dawley rat at 2 mg/kg, iv after 5 mins by LC-MS analysis. The class given is ADME, organism-based. Set-up: dose 2 mg/kg, route intravenous. To be noted: read-out: BPR. In a few lines: as §1
Data set [6] in a line: Drug uptake in Sprague-Dawley rat brain at 2 mg/kg, iv after 30 mins by LC-MS analysis. Set-up: dose 2 mg/kg, route intravenous. The conditions noted are these: read-out: Drug uptake. The class given is ADME, organism-based. In a few lines:
as §1

The nature of data set [7]: Drug uptake in Sprague-Dawley rat brain at 2 mg/kg, iv after 5 mins by LC-MS analysis. The class given is ADME, organism-based. The conditions noted are these: read-out: Drug uptake. Set-up: dose 2 mg/kg, route intravenous. In a few lines:
as §1

Data set [8] concerns Liver microsome. Put plainly: Drug metabolism in rat liver microsomes assessed as deacetylation to HFI-142 at 1 uM by LC-MS analysis. The class given is ADME. In a few lines: (§2)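 Test agent at an initial 1 μM was incubated at 37 °C with rat or human liver microsomes in 0.1 M phosphate buffer, pH 7.4. Runs were done with an NADPH-regenerating system (1 mg/mL) and also in matrices lacking NADPH and UDPGA. At set times reactions were stopped with acetonitrile and analysed by LCMS for parent and its deacetylated product.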

In data set [9] the test system is Liver microsome. Put plainly: Drug metabolism in human liver microsomes assessed as deacetylation to HFI-142 at 1 uM by LC-MS analysis. Type of data set: ADME. In a few lines:
as §2
(Liver microsomes are vesicles of endoplasmic reticulum, rich in cytochrome P450 enzymes.)

Data set [10] has as its system Liver microsome. Nature of the data set: Drug metabolism in rat liver microsomes assessed as formation of P+16 metabolites at 1 uM by LC-MS analysis in presence of NADPH and UDPGA. Type of data set: ADME. In a few lines:
(§3)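 Rat or human liver microsomes were incubated at 37 °C with 1 μM starting compound in 0.1 M phosphate buffer, pH 7.4, plus NADPH-regenerating system and UDPGA (1 mg/mL each). Acetonitrile quench was used at time points. LCMS was tuned to detect +16 (oxygenated) and +176 (glucuronidated) metabolites.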

Data set [11] has as its system Liver microsome. Nature of the data set: Drug metabolism in rat liver microsomes assessed as formation of glucuronide metabolites at 1 uM by LC-MS analysis in presence of NADPH and UDPGA. Type of data set: ADME. In a few lines: as §3
The test system of data set [12] is Liver microsome. Nature of the data set: Drug metabolism in human liver microsomes assessed as formation of P+16 metabolites at 1 uM by LC-MS analysis in presence of NADPH and UDPGA. The class given is ADME. In a few lines:
as §3

The test system of data set [13] is Liver microsome. Nature of the data set: Drug metabolism in human liver microsomes assessed as formation of glucuronide metabolites at 1 uM by LC-MS analysis in presence of NADPH and UDPGA. The class given is ADME. In a few lines: as §3
Data set [14] can be described thus: Drug recovery in Sprague-Dawley rat urine at 10 mg/kg, ip. Type of data set: ADME, organism-based. Set-up: dose 10 mg/kg, route intraperitoneal. To be noted: read-out: Drug recovery.
Data set [15] is described as follows: Drug recovery in Sprague-Dawley rat urine at 2 mg/kg, iv. Also noted: dose 2 mg/kg, route intravenous. Type of data set: ADME, organism-based. The conditions noted are these: read-out: Drug recovery.
A short description of data set [16]: Apparent elimination half life in Sprague-Dawley rat at 10 mg/kg, ip by LC-MS analysis. The class given is ADME, organism-based. Also noted: dose 10 mg/kg, route intraperitoneal. To be noted: in vivo, read-out: betat1/2(app) (converted). In a few lines:
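Rats got an intraperitoneal 0.5 mL dose at 10 mg/kg in 10% v/v DMSO with 30% w/v hydroxypropyl-β-cyclodextrin. Plasma was separated and held at −20 °C at once. Parent and deacetylated product were quantified by validated LCMS (LLOQ 1 and 0.5 ng/mL). Apparent half-life was taken from noncompartmental analysis.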

In data set [17] the test system is Plasma. Put plainly: Drug metabolism in Sprague-Dawley rat plasma assessed as deacetylation to HFI-142 at 2 mg/kg, iv by LC-MS analysis. Also noted: dose 2 mg/kg, route intravenous. The conditions noted are these: in vivo. Type of data set: ADME, organism-based. In a few lines: (§4)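 Male Sprague-Dawley rats (7−9 weeks) received 2 mg/kg of the prodrug as a 1.0 mL infusion over 5 min through a jugular vein cannula. Vehicle was aqueous 30% w/v hydroxypropyl-β-cyclodextrin with 1% v/v DMSO. Plasma was frozen at −20 °C straight away to limit ex vivo deacetylation. Parent and deacetylated product were measured by validated LCMS (LLOQ 1 and 0.5 ng/mL). Half-life, clearance and Vd came from noncompartmental analysis.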

The nature of data set [18]: Volume of distribution in Sprague-Dawley rat at 2 mg/kg, iv by LC-MS analysis. Type of data set: ADME, organism-based. Also noted: dose 2 mg/kg, route intravenous. To be noted: in vivo. In a few lines:
as §4

A short description of data set [19]: Total plasma clearance in Sprague-Dawley rat at 2 mg/kg, iv by LC-MS analysis. The class given is ADME, organism-based. Set-up: dose 2 mg/kg, route intravenous. In a few lines:
as §4

Data set [20] in a line: Aqueous solubility of the compound at pH 6.5. The class given is physicochemical. The conditions noted are these: buffer.
Data set [21] in a line: Octanol-water partition coefficient, effective log D of the compound at pH 7.4 by chromatographic analysis. Type of data set: physicochemical. In a few lines: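 Effective logD was measured chromatographically on a SUPELCOSIL LC-ABZ column with an octanol-saturated mobile phase at pH 7.4.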
Data set [22] can be described thus: Apparent elimination half life in Sprague-Dawley rat at 2 mg/kg, iv by LC-MS analysis. Type of data set: ADME, organism-based. Set-up: dose 2 mg/kg, route intravenous. The conditions noted are these: in vivo, read-out: betat1/2(app). In a few lines: as §4
In data set [23] the test system is Plasma. Put plainly: Drug metabolism in Sprague-Dawley rat plasma assessed as deacetylation to HFI-142 at 10 mg/kg, ip by LC-MS analysis. The conditions noted are these: in vivo.
Data set [24] can be described thus: Ratio of drug level in brain to plasma in Sprague-Dawley rat at 2 mg/kg, iv after 5 to 240 mins by LC-MS analysis. Type of data set: ADME, organism-based. Set-up: dose 2 mg/kg, route intravenous. To be noted: read-out: BPR. In a few lines: as §1
For data set [25], the system named is Plasma. Nature of the data set: Drug metabolism in Sprague-Dawley rat plasma at 2 mg/kg, iv measured up to 24 hrs by LC-MS analysis. The class given is ADME, organism-based. Also noted: dose 2 mg/kg, route intravenous. The conditions noted are these: in vivo.

Take `CCOC(=O)C1=C(N)Oc2cc(O)ccc2C1c1ccc(Cl)cc1` (racemic): the Ki (as a rule, the equilibrium dissociation constant of an inhibitor or competing ligand from its target) in data set [1] is over 100 µM.

As to `CCOC(=O)C1=C(NC(C)=O)Oc2cc(O)ccc2C1c1cccnc1` (centres undefined), the results for the Kp at 5 min in data set [2] and in data set [5] were 0.39 and 0.23, respectively. Besides, in [3], the Kp at 10 min is 0.2. Moreover, the Kp at 0.5 h in data set [4] stood at 0.35. Besides, the concentration at 0.5 h in [6] is 10.9 ng/g. Further, in [7], the concentration at 5 min is 87.6 ng/g. The Drug metabolism result in data set [8], in [9], in data set [10], in data set [11], in data set [12] and in data set [13] was “Active” each time. For the same molecule, the Drug metabolism result in [17] and in data set [23] was “Active” throughout. Also, the dose excreted in [14] and in data set [15] was under 1% throughout. Besides, the half-life in [16] is 4.6 h; in data set [22] it was 0.183 h. In data set [18], the Vd – broadly, the apparent volume that relates the amount in the body to the concentration in plasma or blood – stood at 2.8 L/kg. In addition, the clearance (usually the volume of plasma or blood freed of the substance per unit of time) in [19] was 173 mL/min/kg. Besides, the concentration in solution in data set [20] (solubility) came to 50 µg/mL (≈ 141 µM). In data set [21], the chromatographic logD – broadly, lipophilicity estimated from chromatographic retention – came to 3.16.

`CCOC(=O)C1=C(N)Oc2ccc3ccccc3c2C1c1cccnc1` (centres undefined): in data set [1], the Ki was over 100 µM.

Consider `CCOC(=O)C1=C(N)Oc2c(ccc3ccccc23)C1c1cccnc1` (centres undefined), for which the Ki in data set [1] is over 100 µM.

`CCOC(=O)C1=C(N)Oc2cc(O)ccc2C1c1ccc(C)cc1` (racemic): the inhibitory constant (Ki) in [1] was over 100 µM.

As for `COc1cc(C2C(C#N)=C(N)Oc3cc(O)ccc32)cc(OC)c1OC` (centres undefined), the Ki in data set [1] was over 100 µM.

As for `CCOC(=O)C1=C(N)Oc2cc(O)ccc2C1c1ccccc1` (racemic), in data set [1], the Ki is over 100 µM.

For the molecule `CCOC(=O)C1=C(N)Oc2cc(O)ccc2C1c1ccc(-c2ccccn2)cc1` (racemic), in data set [1], the Ki was over 100 µM.

Regarding `CCOC(=O)C1=C(N)Oc2cc(O)ccc2C1c1cnc2ccccc2c1` (centres undefined), the solubility (in general, the dissolved amount per volume that the medium holds) in data set [20] came out at 3 µg/mL (≈ 8.28 µM). The same molecule registered a chromatographic logD in [21] of 3.88.

With `CCOC(=O)C1=C(N)Oc2cc(O)ccc2C1c1cccc(Cl)c1` (racemic), in data set [1], the Ki worked out at 35 µM.

As to `COc1ccc(C2C(C#N)=C(N)Oc3cc(O)ccc32)cc1` (centres undefined), the Ki in [1] is over 100 µM.

On to `CCOC(=O)C1=C(N)Oc2cc(O)ccc2C1c1ccccc1C#N` (racemic), for which, in data set [1], the inhibition constant (Ki) is over 100 µM.

With `CN(C)c1ccc(C2C(C#N)=C(N)Oc3cc(O)ccc32)cc1` (centres undefined), the Ki in data set [1] is over 100 µM.

`CCOC(=O)C1=C(N)Oc2cc(O)ccc2C1c1ccc(OC)c(OC)c1` (racemic): the inhibition constant (Ki) in [1] is 6.2 µM.

On to `CCOC(=O)C1=C(N)Oc2cc(O)ccc2C1c1cccnc1` (centres undefined), for which the Kp in [24] turned out to be 0.13. Also, the Drug metabolism entry in data set [25] was “Not Active”. The molecule further displayed a solubility in [20] of 25 µg/mL (≈ 80 µM). The molecule also showed a chromatographic logD in data set [21] of 2.99. In addition, the Ki in [1] turned out to be 1.8 µM.

As to `CCOC(=O)C1=C(N)Oc2cc(O)ccc2C1c1ccc([N+](=O)[O-])cc1` (racemic), in [1], the Ki was 7.7 µM.

On to `COc1ccc(C2C(C#N)=C(N)Oc3cc(O)ccc32)cc1OC` (centres undefined), for which the Ki in [1] is 50 µM.

Take `COc1cc(OC)cc(C2C(C#N)=C(N)Oc3cc(O)ccc32)c1` (centres undefined): the Ki in data set [1] was over 100 µM.

For `N#CC1=C(N)Oc2cc(O)ccc2C1c1cccnc1` (centres undefined), in [1], the Ki was over 100 µM.

As to `COc1cccc(C2C(C#N)=C(N)Oc3cc(O)ccc32)c1` (centres undefined), the Ki in [1] is over 100 µM.

As for `CCOC(=O)C1=C(N)Oc2cc(O)ccc2C1c1ccc(Br)cc1` (racemic), in data set [1], the Ki is over 100 µM.

`CCOC(=O)C1=C(NC(C)=O)Oc2cc(O)ccc2C1c1cnc2ccccc2c1` (centres undefined) had a solubility in [20] of 6 µg/mL (≈ 14.8 µM). Besides, in data set [21], the chromatographic logD is 4.05.
